{"data": "Experimental data from different studies", "effect on": "cell growth or viability", "note": "Compare with care: the assays were run in different laboratories."}
{"Structure (SMILES)": "COc1cc([C@@H]2c3cc4c(cc3[C@@H](O[C@@H]3O[C@@H]5CO[C@@H](C)O[C@H]5[C@H](O)[C@H]3O)[C@H]3COC(=O)[C@H]23)OCO4)cc(OC)c1O", "cell line": "Caco-2", "technique": "MTS", "time": "24 h", "IC50": "21.8 µM"}
{"Structure (SMILES)": "CC(C)Cc1ccc(-c2nn(-c3ccc(S(C)(=O)=O)cc3)cc2/C=N/N=c2\\[nH]c(-c3ccc([N+](=O)[O-])cc3)cs2)cc1", "cell line": "F180", "technique": "MTT", "time": "48 h", "IC50": "23.6 µM"}
{"Structure (SMILES)": "CC(C)/N=C1\\c2cc(C(N)=O)nc3c(N)c(Cl)c(N)c(c23)N1C", "cell line": "HCC44", "IC50": "0.5 µM"}
{"Structure (SMILES)": "CC(C)c1cc(C(=O)N2Cc3ccccc3C2)c(O)c2c1C(=O)C(C)(C)C2", "cell line": "UMUC3", "technique": "ATP luminescence", "time": "72 h", "IC50": "51.9 µM"}
{"Structure (SMILES)": "CS(=O)(=O)c1ccc(-n2cc(C=N/N=c3\\[nH]c(-c4ccc(Br)cc4)cs3)c(-c3ccc([N+](=O)[O-])cc3)n2)cc1", "cell line": "F180", "technique": "MTT", "time": "48 h", "IC50": "36.6 µM"}
{"Structure (SMILES)": "COc1cc(/C=C/C(=O)CC(=O)/C=C/c2ccc(O)c(OC)c2)ccc1O", "cell line": "LLC-PK1", "technique": "MTT", "time": "72 h", "IC50": "> 25 µM"}
{"Structure (SMILES)": "CCN(CC)C(=O)c1ncn2c(=O)n(C)nnc12", "cell line": "U-118-MG", "technique": "resazurin", "time": "7 days", "IC50": "80 µM"}
{"Structure (SMILES)": "C=C1Cc2c(O)c(C(=O)N3Cc4ccccc4C3)cc(C(C)C)c2C1=O", "cell line": "UMUC3", "technique": "ATP luminescence", "time": "72 h", "IC50": "> 100 µM"}
{"Structure (SMILES)": "COc1ccc(/C=C/C(=O)/C=C/c2c(C)nn(-c3ccccc3)c2Cl)cc1O", "cell line": "LLC-PK1", "technique": "MTT", "time": "72 h", "IC50": "16.1 µM"}
{"Structure (SMILES)": "c1csc([I+]c2cccs2)c1", "cell line": "Caco-2", "technique": "trypan blue", "time": "48 h", "IC50": "~0.5 µM"}
{"Structure (SMILES)": "O=c1c(O)c(-c2ccc(O)cc2)oc2cc(O)cc(O)c12", "cell line": "RD", "technique": "WST-1", "time": "48 h", "IC50": "54.1 µM"}
{"Structure (SMILES)": "CS(=O)(=O)c1ccc(-n2cc(/C=N/N=c3\\[nH]c(-c4ccc([N+](=O)[O-])cc4)cs3)c(-c3ccc(Br)cc3)n2)cc1", "cell line": "F180", "technique": "MTT", "time": "48 h", "IC50": "71.8 µM"}
{"Structure (SMILES)": "COc1ccc(CCNC(=O)C(=O)Nc2ccc(Cl)cc2)cc1", "cell line": "NCI-H2122", "IC50": "< 0.1 µM"}
{"Structure (SMILES)": "O=C(/C=C/c1ccc(O)c(O)c1)O[C@@H]1C[C@](O)(C(=O)O)C[C@@H](O)[C@H]1O", "cell line": "RD", "technique": "WST-1", "time": "48 h", "IC50": "30.1 µM"}
{"Structure (SMILES)": "CC(C)c1cc(C(=O)N2Cc3ccccc3C2)c(O)c2ccoc12", "cell line": "UMUC3", "technique": "ATP luminescence", "time": "72 h", "IC50": "71.6 µM"}
{"Structure (SMILES)": "Cn1nnc2c(Cl)ncn2c1=O", "cell line": "U-118-MG", "technique": "resazurin", "time": "7 days", "IC50": "60 µM"}
{"Structure (SMILES)": "C[C@@H]1[C@H](O)[C@@H](C)/C=C/C=C/C=C/C=C/C=C/C=C/C=C/[C@H](O[C@@H]2O[C@H](C)[C@@H](O)[C@H](N)[C@@H]2O)C[C@@H]2O[C@](O)(C[C@@H](O)C[C@@H](O)[C@H](O)CC[C@@H](O)C[C@@H](O)CC(=O)O[C@H]1C)C[C@H](O)[C@H]2C(=O)O", "cell line": "LLC-PK1", "technique": "neutral red", "time": "48 h", "IC50": "0.6 µg/mL"}
{"Structure (SMILES)": "CC(C)c1cc(C(=O)N2Cc3ccccc3C2)c(O)c2cn[nH]c12", "cell line": "UMUC3", "technique": "ATP luminescence", "time": "72 h", "IC50": "> 100 µM"}
{"Structure (SMILES)": "COc1cccc2c1C(=O)c1c(O)c3c(c(O)c1C2=O)C[C@@](O)(C(=O)CO)C[C@@H]3O[C@H]1C[C@H](N)[C@H](O)[C@H](C)O1", "cell line": "Caco-2", "technique": "MTT", "time": "48 h", "IC50": "17.8 µM"}
{"Structure (SMILES)": "COc1ccc(/C=C/C(=O)/C=C/c2c(C)nn(-c3cccc([N+](=O)[O-])c3)c2Cl)cc1OC", "cell line": "LLC-PK1", "technique": "MTT", "time": "72 h", "IC50": "21 µM"}
{"Structure (SMILES)": "Cc1[nH]c(/C=C2\\C(=O)Nc3ccc(S(=O)(=O)N(C)c4cccc(Cl)c4)cc32)c(C)c1C(=O)N1CCN(C)CC1", "cell line": "RD", "time": "72 h", "IC50": "2.11 µM"}
{"Structure (SMILES)": "CC(O)(CS(=O)(=O)c1ccc(F)cc1)C(=O)Nc1ccc(C#N)c(C(F)(F)F)c1 (stereo not drawn)", "cell line": "LAPC4", "technique": "MTT", "time": "7 days", "IC50": "9 µM"}
{"Structure (SMILES)": "COc1cc(/C=C/C(=O)/C=C/c2cn(-c3ccccc3)nc2-c2ccccc2)cc(OC)c1O", "cell line": "LLC-PK1", "technique": "MTT", "time": "72 h", "IC50": "10.2 µM"}
{"Structure (SMILES)": "CN(C)C/C=C/C(=O)Nc1cc2c(Nc3ccc(F)c(Cl)c3)ncnc2cc1O[C@H]1CCOC1", "cell line": "Caco-2", "technique": "MTT", "time": "72 h", "IC50": "3.1 µM"}
{"Structure (SMILES)": "CC(C)Cc1ccc(-c2nn(-c3ccc(S(C)(=O)=O)cc3)cc2/C=N\\N=C2/NC(=O)CS2)cc1", "cell line": "F180", "technique": "MTT", "time": "48 h", "IC50": "44.6 µM"}
{"Structure (SMILES)": "COc1cccc(C(=O)O[C@@H]2CN3Cc4c(cc5c(c4OC)OCO5)[C@@]24C=C[C@H](OC)C[C@@H]34)c1", "cell line": "A2780", "technique": "WST-1", "IC50": "> 10 µM"}
{"Structure (SMILES)": "Cc1cccc(-n2ncc(Br)c(Br)c2=O)c1", "cell line": "NCI-H1650", "technique": "resazurin", "time": "96 h", "IC50": "0.74 µM"}
{"Structure (SMILES)": "Cn1nnc2c(C(=O)N3CCCC3)ncn2c1=O", "cell line": "U-118-MG", "technique": "resazurin", "time": "7 days", "IC50": "136 µM"}
{"Structure (SMILES)": "CN1/C(=N/c2ccc(Cl)cc2)c2cc(C(N)=O)nc3c(N)c(Cl)c(N)c1c23", "cell line": "HCC44", "IC50": "23.2 µM"}
{"Structure (SMILES)": "Cc1ncn2c(=O)n(C)nnc12", "cell line": "U-118-MG", "technique": "resazurin", "time": "7 days", "IC50": "7 µM"}
{"Structure (SMILES)": "Nc1ncnc2c1ncn2[C@@H]1O[C@H](CO)[C@@H](O)[C@H]1O", "cell line": "RD", "technique": "WST-1", "time": "48 h", "IC50": "66.5 µM"}
{"Structure (SMILES)": "CC(=O)OC[C@H]1O[C@@H]([S-])[C@H](OC(C)=O)[C@@H](OC(C)=O)[C@@H]1OC(C)=O.CCP(CC)CC.[Au+]", "cell line": "IMR-90", "technique": "resazurin", "IC50": "6.77 µM"}
{"Structure (SMILES)": "CC(C)c1cc(C(=O)N2Cc3ccccc3C2)c(O)c2c1CCC2", "cell line": "UMUC3", "technique": "ATP luminescence", "time": "72 h", "IC50": "57.4 µM"}
{"Structure (SMILES)": "Cc1ccc(-c2nn(-c3ccc(S(C)(=O)=O)cc3)cc2/C=N\\N=c2/[nH]c(-c3ccc([N+](=O)[O-])cc3)cs2)cc1", "cell line": "F180", "technique": "MTT", "time": "48 h", "IC50": "99.5 µM"}
{"Structure (SMILES)": "COc1cc(/C=C/C(=O)/C=C/c2cn(-c3ccccc3)nc2-c2ccccc2)ccc1O", "cell line": "LLC-PK1", "technique": "MTT", "time": "72 h", "IC50": "15.8 µM"}
{"Structure (SMILES)": "O=c1[nH]cc(F)c(=O)[nH]1", "cell line": "RD", "technique": "WST-1", "time": "48 h", "IC50": "21.1 µM"}
{"Structure (SMILES)": "COc1cc(Nc2nccc(-c3cnn4nc(OC)ccc34)n2)cc(C(F)(F)F)c1", "cell line": "NCI-H1581", "technique": "ATP luminescence", "IC50": "0.41 µM"}
{"Structure (SMILES)": "O=C(Nc1ccc(CN2CCOCC2)c(C(F)(F)F)c1)c1ccc(C#Cc2cccc3cnccc23)cn1", "cell line": "IMR-90", "technique": "MTT", "IC50": "> 180 µM"}
{"Structure (SMILES)": "COc1cc(/C=C/C(=O)/C=C/c2c(C)nn(-c3cccc([N+](=O)[O-])c3)c2Cl)cc(OC)c1O", "cell line": "LLC-PK1", "technique": "MTT", "time": "72 h", "IC50": "15.4 µM"}
{"Structure (SMILES)": "CC(C)c1cc(C(=O)N2Cc3ccccc3C2)c(O)c2c1C(=O)C(C(F)(F)F)C2 (stereo not drawn)", "cell line": "UMUC3", "technique": "ATP luminescence", "time": "72 h", "IC50": "59.6 µM"}
{"Structure (SMILES)": "CC(C)C[C@H](NC(=O)[C@H](Cc1ccccc1)NC(=O)c1cnccn1)B(O)O", "cell line": "LoVo", "technique": "ATP luminescence", "IC50": "0.015 µM"}
{"Structure (SMILES)": "CC(C)c1cc(C(=O)N2Cc3ccccc3C2)c(O)c2c1C(=O)C=C2", "cell line": "UMUC3", "technique": "ATP luminescence", "time": "72 h", "IC50": "1.18 µM"}
{"Structure (SMILES)": "CNC(=O)c1cccc2cc(Oc3ccnc4cc(OCC5(N)CC5)c(OC)cc34)ccc12", "cell line": "Swiss-3T3", "technique": "SRB", "IC50": "0.064 µM"}
{"Structure (SMILES)": "Cc1nc(Nc2ncc(C(=O)Nc3c(C)cccc3Cl)s2)cc(N2CCN(CCO)CC2)n1", "cell line": "F180", "technique": "MTT", "time": "48 h", "IC50": "32.2 µM"}
{"Structure (SMILES)": "C[C@@H](Oc1cc(-c2cnn(C3CCNCC3)c2)cnc1N)c1c(Cl)ccc(F)c1Cl", "cell line": "RD", "time": "72 h", "IC50": "0.49 µM"}
{"Structure (SMILES)": "COc1cc([C@@H]2c3cc4c(cc3[C@@H](O[C@@H]3O[C@@H]5CO[C@@H](C)O[C@H]5[C@H](O)[C@H]3O)[C@H]3COC(=O)[C@H]23)OCO4)cc(OC)c1O", "cell line": "Caco-2", "technique": "MTS", "time": "72 h", "IC50": "16.5 µM"}
{"Structure (SMILES)": "CON=C1CCc2c(O)c(C(=O)N3Cc4ccccc4C3)cc(C(C)C)c21", "cell line": "UMUC3", "technique": "ATP luminescence", "time": "72 h", "IC50": "78.2 µM"}
{"Structure (SMILES)": "COc1cc2nccc(Oc3ccc(NC(=O)C4(C(=O)Nc5ccc(F)cc5)CC4)cc3)c2cc1OC", "cell line": "RD", "time": "72 h", "IC50": "1.21 µM"}
